Test results published in ChEMBL document CHEMBL3616466, “Pyrazolo[3,4-h]quinolines promising photosensitizing agents in the treatment of cancer” (Eur J Med Chem, 2015).
Calls of active or inactive are those of the source. The rule behind the calls is not given here.

Columns and labels:
[1] = test system: Jurkat; assay: Photocytotoxicity against human Jurkat cells assessed as growth inhibition at 2.5 J/cm'2 irradiation for 30 mins followed by drug treated for 72 hrs by MTT assay; type: functional; settings: light or radiation study
In short: (§1)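 Cells seeded at 5 × 10³ per well and pre-incubated 24 h. Drug dilutions in HBSS (pH 7.2, from DMSO stock) added for 30 min at 37 °C, then UV-A irradiation at the stated dose. Drug solution then replaced with culture medium and plates incubated 72 h. Viability by MTT; GI50 from concentration series.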

[2] = test system: Jurkat; assay: Photocytotoxicity against human Jurkat cells assessed as growth inhibition at 1.25 J/cm'2 irradiation for 30 mins followed by drug treated for 72 hrs by MTT assay; type: functional; settings: light or radiation study; in short: as §1
[3] = test system: HL-60; assay: Photocytotoxicity against human HL60 cells assessed as growth inhibition at 2.5 J/cm'2 irradiation for 30 mins followed by drug treated for 72 hrs by MTT assay; type: functional; settings: HL-60, light or radiation study; in short: as §1
[4] = test system: HL-60; assay: Photocytotoxicity against human HL60 cells assessed as growth inhibition at 1.25 J/cm'2 irradiation for 30 mins followed by drug treated for 72 hrs by MTT assay; type: functional; settings: HL-60, light or radiation study; in short: as §1
[5] = test system: MCF7; assay: Photocytotoxicity against human MCF7 cells assessed as growth inhibition at 3.75 J/cm'2 irradiation for 30 mins followed by drug treated for 72 hrs by MTT assay; type: functional; settings: MCF7, light or radiation study; in short: as §1
[6] = test system: MCF7; assay: Photocytotoxicity against human MCF7 cells assessed as growth inhibition at 2.5 J/cm'2 irradiation for 30 mins followed by drug treated for 72 hrs by MTT assay; type: functional; settings: MCF7, light or radiation study; in short: as §1
[7] = test system: A549; assay: Photocytotoxicity against human A549 cells assessed as growth inhibition at 3.75 J/cm'2 irradiation for 30 mins followed by drug treated for 72 hrs by MTT assay; type: functional; settings: A549, light or radiation study; in short: as §1
[8] = test system: A549; assay: Photocytotoxicity against human A549 cells assessed as growth inhibition at 2.5 J/cm'2 irradiation for 30 mins followed by drug treated for 72 hrs by MTT assay; type: functional; settings: A549, light or radiation study; in short: as §1
[9] = test system: LoVo; assay: Photocytotoxicity against human LoVo cells assessed as growth inhibition at 3.75 J/cm'2 irradiation for 30 mins followed by drug treated for 72 hrs by MTT assay; type: functional; settings: light or radiation study; in short: as §1
[10] = test system: LoVo; assay: Photocytotoxicity against human LoVo cells assessed as growth inhibition at 2.5 J/cm'2 irradiation for 30 mins followed by drug treated for 72 hrs by MTT assay; type: functional; settings: light or radiation study; in short: as §1
[11] = test system: A549; assay: Photocytotoxicity against human A549 cells assessed as inhibition of colony formation at 2.5 J/cm'2 irradiation after 1 to 2 weeks using crystal violet staining by optical microscopy; type: functional, cell-based
In short: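 A-549 cells (10 × 10³) plated in dishes. After 24 h, irradiated at 2.5 J/cm² with compound at varying concentrations. Medium replaced, then cultured 1–2 weeks with medium changes every 2–3 days. Stained with crystal violet; colonies of ≥50 cells counted visually. Expressed as % of untreated cells; mean ± SEM of three experiments.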

[12] = test system: Jurkat; assay: Induction of apoptosis in human Jurkat cells assessed as reduction in alive cells using Annexin-V and propidium iodide staining at 1 to 2 uM measured 24 hrs post 2.5 J/cm'2 irradiation by flow cytometry analysis; type: functional, cell-based
In short: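 Jurkat cells irradiated (2.5 J/cm²) with compound at 1 or 2 µM. After 24 h, co-stained with Annexin V-FITC and PI and analysed by flow cytometry (excitation 488 nm; emission 525 and 585 nm). Mean of three independent experiments.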

[13] = test system: Jurkat; assay: Induction of apoptosis in human Jurkat cells assessed as increase in cleaved caspase 3 level at 1 uM measured 24 hrs post 2.5 J/cm'2 irradiation by Western blot analysis; type: functional, cell-based
In short: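 Jurkat cells irradiated (2.5 J/cm²) with compound at 1 µM. At 24 h, cells washed in cold PBS and lysed on ice for 20 min. 20 µg protein run on 8–16% gradient gels and transferred to nitrocellulose. Probed with rabbit anti-caspase-3 and β-actin (1:1000, 2 h), then peroxidase anti-rabbit IgG; ECL detection.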

[14] = test system: Jurkat; assay: Induction of apoptosis in human Jurkat cells assessed as reduction in mitochondrial potential at 1 to 2 uM using JC-1 staining measured 24 hrs post 2.5 J/cm'2 irradiation by FACS assay; type: functional, cell-based
In short: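 At 24 h after 2.5 J/cm² irradiation with compound at 1 or 2 µM, Jurkat cells were pelleted and resuspended in HBSS with 1 µM JC-1. After 10 min at 37 °C, fluorescence read at 530 and 590 nm by flow cytometry. Mean ± SEM, n=3.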

[15] = test system: Jurkat; assay: Induction of apoptosis in human Jurkat cells assessed as ROS production at 1 to 2 uM using HE and DCFDA staining measured 24 hrs post 2.5 J/cm'2 irradiation by FACS assay; type: functional, cell-based
[16] = test system: Jurkat; assay: Induction of apoptosis in human Jurkat cells assessed as lysosome death at 1 to 2 uM using acridine orange staining measured 24 hrs post 2.5 J/cm'2 irradiation by flow cytometry; type: functional, cell-based
[17] = test system: Escherichia coli; assay: Induction of DNA damage in Escherichia coli pBR322 DNA measured at 7.5 J/cm'2 UV-A irradiation by neutral agarose electrophoresis
In short: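 pBR322 plasmid (100 ng) in 10 mM phosphate buffer pH 7.2 irradiated at 7.5 J/cm² UV-A with compound at a compound/DNA ratio of 3/1. Aliquots incubated at 37 °C with Fpg or Endo III. Run on 1% agarose in TAE at 70 V for 4 h; supercoiled, open circular and linear bands quantified.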

[18] = test system: Jurkat; assay: Induction of lipid peroxidation in human Jurkat cells at 2 uM measured 24 hrs post 2.5 J/cm'2 irradiation by TBA assay; type: functional, cell-based
In short: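 TBA test for TBARS performed on supernatant medium and on cell lysates 24 h post-irradiation. Mean ± SEM of three experiments.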

[19] = test system: Jurkat; assay: Photocytotoxicity against human Jurkat cells assessed as cell survival at 0.5 uM measured 72 hrs post 2.5 J/cm'2 irradiation by MTT assay in presence of lipophilic scavengers; type: functional, cell-based
In short: (§2)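 Jurkat cells irradiated at 2.5 J/cm² with compound in HBSS together with a scavenger: vitamin E 60 µM, NaN₃ 10 mM, DABCO 1 mM, GSH 1 mM, DMTU 1 mM or mannitol 10 mM. Medium replaced after irradiation; viability by MTT 72 h later.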

[20] = test system: Jurkat; assay: Cytotoxicity against human Jurkat cells assessed as growth inhibition after 72 hrs by MTT assay; type: functional
[21] = test system: HL-60; assay: Cytotoxicity against human HL60 cells assessed as growth inhibition after 72 hrs by MTT assay; type: functional; settings: HL-60, 72 h
[22] = test system: A549; assay: Cytotoxicity against human A549 cells assessed as growth inhibition after 72 hrs by MTT assay; type: functional; settings: A549, 72 h
In short: (§3)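 Cells (5 × 10³ per well) pre-incubated 24 h at 37 °C, 5% CO₂, then exposed in the dark to serial concentrations diluted from DMSO stock into complete medium for 72 h at 37 °C. Viability read by MTT; GI50 derived. LoVo in Ham's F-12, MCF-7 and A-549 in DMEM, all with 10% FBS and penicillin/streptomycin.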

[23] = test system: MCF7; assay: Cytotoxicity against human MCF7 cells assessed as growth inhibition after 72 hrs by MTT assay; type: functional; settings: MCF7, 72 h; in short: as §3
[24] = test system: LoVo; assay: Cytotoxicity against human LoVo cells assessed as growth inhibition after 72 hrs by MTT assay; type: functional; in short: as §3
[25] = test system: Jurkat; assay: Photocytotoxicity against human Jurkat cells assessed as reduction of cell survival at 0.2 uM measured 72 hrs post 2.5 J/cm'2 irradiation by MTT assay in the presence of vitamin E, NaN3, DABCO, DMTU and MANN; type: functional, cell-based; in short: as §2
[26] = Induction of singlet oxygen generation measured after UV-A irradiation by RNO bleaching assay; type: physicochemical
In short: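 Compound (2.2 × 10⁻⁵ M), RNO (4 × 10⁻⁵ M) and imidazole (4 × 10⁻⁵ M) in phosphate buffer pH 7.3 irradiated with increasing UV-A doses. Absorbance read at 440 nm; reported as % RNO bleaching.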

[27] = Induction of superoxide anion generation measured after UV-A irradiation by NBT reduction assay; type: physicochemical
In short: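 Compound (10⁻⁵ M) with nitroblue tetrazolium (1.6 × 10⁻⁴ M) in carbonate buffer pH 10 irradiated with increasing UV-A doses. Absorbance at 560 nm followed as the superoxide read-out.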

[28] = test system: MCF7; assay: Ratio of angelicin GI50 to compound GI50 for human MCF7 cells assessed as growth inhibition at 3.75 J/cm'2 irradiation for 30 mins followed by drug treated for 72 hrs by MTT assay; type: functional
In short: (§4)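 Cells were pre-incubated 30 min at 37 °C with drug in HBSS, irradiated, then drug replaced with medium. Ratio is angelicin GI50 divided by compound GI50.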

[29] = test system: LoVo; assay: Ratio of angelicin GI50 to compound GI50 for human LoVo cells assessed as growth inhibition at 3.75 J/cm'2 irradiation for 30 mins followed by drug treated for 72 hrs by MTT assay; type: functional; in short: as §4
[30] = test system: Jurkat; assay: Photocytotoxicity against human Jurkat cells assessed as reduction of cell survival at 0.5 uM measured 72 hrs post 2.5 J/cm'2 irradiation by MTT assay in the presence of vitamin E, NaN3, DABCO, DMTU and MANN; type: functional, cell-based; in short: as §2

Row | SMILES | GI50 [1] [µM] | GI50 [2] [µM] | GI50 [3] [µM] | GI50 [4] [µM] | GI50 [5] [µM] | GI50 [6] [µM] | GI50 [7] [µM] | GI50 [8] [µM] | GI50 [9] [µM] | GI50 [10] [µM] | Activity [11] | Activity [12] | Activity [13] | Activity [14] | Activity [15] | GI50 [20] [µM] | GI50 [21] [µM] | GI50 [22] [µM] | GI50 [23] [µM] | GI50 [24] [µM] | also measured
1 | COc1nc2c(cc1S(=O)(=O)c1ccccc1)CCc1c-2cnn1-c1ccc(Cl)cc1 | 0.43 | 0.72 | 0.48 | 4.03 | 1.69 | 7.09 | 1.49 | 5.28 | 0.73 | 5.53 | Dose-dependent effect | Active | inactive | Active | inactive | 11.3 | > 20 | > 20 | > 20 | > 20 | Activity [16]: inactive; Activity [17]: inactive; Activity [18]: Active; Activity [19]: inactive
2 | Cn1c(=O)c(S(=O)(=O)c2ccccc2)cc2ccc3c(cnn3-c3ccc(Cl)cc3)c21 | 0.1 | 0.2 | 0.31 | 0.39 | 0.17 | 0.33 | 0.08 | 0.26 | 0.04 | 0.16 | Dose-dependent effect | Active | Active | Active | Active | – | – | – | – | – | Activity [25]: inactive; Activity [26]: Active; Activity [27]: Active; Activity [16]: Active; Activity [17]: inactive; Activity [18]: Active; Ratio IC50 [28]: 8; Ratio IC50 [29]: 27
3 | COc1nc2c(cc1S(=O)(=O)c1ccccc1)CCc1c-2cnn1-c1cccc(Cl)c1 | 1.34 | 1.95 | 0.53 | 3.42 | 2.52 | 5.15 | 6.61 | 13.3 | 2.99 | 9.84 | – | – | – | – | – | 13.2 | > 20 | > 20 | > 20 | > 20 | –
4 | O=c1c(S(=O)(=O)c2ccccc2)cc2c(n1Cc1ccccc1)-c1cnn(-c3ccc(Cl)cc3)c1CC2 | 4.97 | > 20 | 7.17 | > 20 | 9.89 | > 20 | 6.64 | > 20 | 3.72 | 11.1 | – | – | – | – | – | 13.6 | 11.6 | > 20 | > 20 | > 20 | –
5 | COc1nc2c(cc1S(=O)(=O)c1ccccc1)CCc1c-2cnn1-c1ccccc1Cl | 0.9 | 1.93 | 0.81 | 3.78 | 1.59 | 3.13 | 4.8 | 14.3 | 1.78 | 5.73 | – | – | – | – | – | 9.8 | 7.17 | > 20 | > 20 | > 20 | –
6 | CCOC(=O)c1cc2c([nH]c1=O)-c1cnn(-c3ccc(Cl)cc3)c1CC2 | > 20 | > 20 | > 20 | > 20 | 9.85 | 7.32 | > 20 | > 20 | > 20 | > 20 | – | – | – | – | – | > 20 | > 20 | 5 | 6.38 | > 20 | –
7 | COc1ccc(-n2ncc3c2CCc2cc(S(=O)(=O)c4ccccc4)c(OC)nc2-3)cc1 | 0.64 | 1.15 | 0.72 | 5.29 | 1.18 | 2.53 | 1.52 | 4.02 | 0.53 | 3.56 | Dose-dependent effect | Active | inactive | Active | inactive | 12.5 | > 20 | > 20 | > 20 | > 20 | Activity [30]: inactive; Activity [16]: inactive; Activity [17]: inactive; Activity [18]: Active; Activity [19]: inactive
8 | COc1nc2c(cc1S(=O)(=O)c1ccccc1)CCc1c-2cnn1-c1ccccc1 | 0.71 | 3.65 | 0.79 | 2.83 | 1.84 | 2.47 | 2.89 | 7.56 | 1.1 | 3.14 | – | – | – | – | – | 12.1 | > 20 | > 20 | > 20 | > 20 | –
